≈ marks a conversion by molar mass, not a printed value.
Key:
Format in all cases: functional
Escherichia coli [1] = test: Antibacterial activity against extended-spectrum beta-lactamase producing Escherichia coli isolate 212648 after 18 hrs by CLSI broth microdilution method; conditions: isolate 212648, 18 h
Escherichia coli [2] = test: Selectivity index, ratio of MIC for against extended-spectrum beta-lactamase producing Escherichia coli isolate 208687 to MIC for extended-spectrum beta-lactamase producing Escherichia coli isolate 208687 in presence of BPL
Escherichia coli [3] = test: Antibacterial activity against Escherichia coli isolate 210737 after 18 hrs by CLSI broth microdilution method; conditions: isolate 210737, 18 h
Escherichia coli [4] = test: Antibacterial activity against extended-spectrum beta-lactamase producing Escherichia coli isolate 208687 after 18 hrs by CLSI broth microdilution method; conditions: isolate 208687, 18 h
Escherichia coli [5] = test: Antibacterial activity against extended-spectrum beta-lactamase producing Escherichia coli isolate 208687 after 18 hrs in presence of BPL by CLSI broth microdilution method; conditions: isolate 208687, 18 h
Procedure, shortened: (§1)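 CLSI broth microdilution against clinical isolates (ESBL E. coli, KPC-2 MDR K. pneumoniae, IMP-4 MDR P. aeruginosa; five per species). Iron limitation: Mueller-Hinton broth supplemented with 16 mg/liter 2,2'-bipyridyl to complex iron and induce iron uptake systems. Read-out: MIC.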

Escherichia coli [6] = test: Antibacterial activity against Escherichia coli isolate 210737 after 18 hrs in presence of BPL by CLSI broth microdilution method; conditions: isolate 210737, 18 h; procedure, shortened: as §1
Escherichia coli [7] = test: Selectivity index, ratio of MIC for against Escherichia coli isolate 210737 to MIC for Escherichia coli isolate 210737 in presence of BPL
Escherichia coli [8] = test: Antibacterial activity against extended-spectrum beta-lactamase producing Escherichia coli isolate 212648 after 18 hrs in presence of BPL by CLSI broth microdilution method; conditions: isolate 212648, 18 h; procedure, shortened: as §1
Escherichia coli [9] = test: Selectivity index, ratio of MIC for against extended-spectrum beta-lactamase producing Escherichia coli isolate 212648 to MIC for extended-spectrum beta-lactamase producing Escherichia coli isolate 212648 in presence of BPL
Escherichia coli [10] = test: Antibacterial activity against extended-spectrum beta-lactamase producing Escherichia coli isolate 209285 after 18 hrs by CLSI broth microdilution method; conditions: isolate 209285, 18 h
Escherichia coli [11] = test: Antibacterial activity against extended-spectrum beta-lactamase producing Escherichia coli isolate 209285 after 18 hrs in presence of BPL by CLSI broth microdilution method; conditions: isolate 209285, 18 h; procedure, shortened: as §1
Escherichia coli [12] = test: Selectivity index, ratio of MIC for against extended-spectrum beta-lactamase producing Escherichia coli isolate 209285 to MIC for extended-spectrum beta-lactamase producing Escherichia coli isolate 209285 in presence of BPL
Escherichia coli [13] = test: Antibacterial activity against extended-spectrum beta-lactamase producing Escherichia coli isolate 106342 after 18 hrs by CLSI broth microdilution method; conditions: isolate 106342, 18 h
Escherichia coli [14] = test: Antibacterial activity against extended-spectrum beta-lactamase producing Escherichia coli isolate 106342 after 18 hrs in presence of BPL by CLSI broth microdilution method; conditions: isolate 106342, 18 h; procedure, shortened: as §1
Escherichia coli [15] = test: Selectivity index, ratio of MIC for against extended-spectrum beta-lactamase producing Escherichia coli isolate 106342 to MIC for extended-spectrum beta-lactamase producing Escherichia coli isolate 106342 in presence of BPL
Klebsiella pneumoniae [16] = test: Antibacterial activity against KPC-2 producing Klebsiella pneumoniae isolate 212423 after 18 hrs by CLSI broth microdilution method; conditions: isolate 212423, 18 h
Klebsiella pneumoniae [17] = test: Antibacterial activity against KPC-2 producing Klebsiella pneumoniae isolate 212423 after 18 hrs in presence of BPL by CLSI broth microdilution method; conditions: isolate 212423, 18 h; procedure, shortened: as §1
Klebsiella pneumoniae [18] = test: Selectivity index, ratio of MIC for against KPC-2 producing Klebsiella pneumoniae isolate 212423 to MIC for against KPC-2 producing Klebsiella pneumoniae isolate 212423 in presence of BPL
Klebsiella pneumoniae [19] = test: Antibacterial activity against KPC-2 producing Klebsiella pneumoniae isolate 209632 after 18 hrs by CLSI broth microdilution method; conditions: isolate 209632, 18 h
Klebsiella pneumoniae [20] = test: Antibacterial activity against KPC-2 producing Klebsiella pneumoniae isolate 209632 after 18 hrs in presence of BPL by CLSI broth microdilution method; conditions: isolate 209632, 18 h; procedure, shortened: as §1
Klebsiella pneumoniae [21] = test: Selectivity index, ratio of MIC for against KPC-2 producing Klebsiella pneumoniae isolate 209632 to MIC for against KPC-2 producing Klebsiella pneumoniae isolate 209632 in presence of BPL
Klebsiella pneumoniae [22] = test: Antibacterial activity against KPC-2 producing Klebsiella pneumoniae isolate 209735 after 18 hrs by CLSI broth microdilution method; conditions: isolate 209735, 18 h
Klebsiella pneumoniae [23] = test: Antibacterial activity against KPC-2 producing Klebsiella pneumoniae isolate 209735 after 18 hrs in presence of BPL by CLSI broth microdilution method; conditions: isolate 209735, 18 h; procedure, shortened: as §1
Klebsiella pneumoniae [24] = test: Selectivity index, ratio of MIC for against KPC-2 producing Klebsiella pneumoniae isolate 209735 to MIC for against KPC-2 producing Klebsiella pneumoniae isolate 209735 in presence of BPL
Klebsiella pneumoniae [25] = test: Antibacterial activity against KPC-2 producing Klebsiella pneumoniae isolate 212232 after 18 hrs by CLSI broth microdilution method; conditions: isolate 212232, 18 h
Klebsiella pneumoniae [26] = test: Antibacterial activity against KPC-2 producing Klebsiella pneumoniae isolate 212232 after 18 hrs in presence of BPL by CLSI broth microdilution method; conditions: isolate 212232, 18 h; procedure, shortened: as §1
Klebsiella pneumoniae [27] = test: Selectivity index, ratio of MIC for against KPC-2 producing Klebsiella pneumoniae isolate 212232 to MIC for against KPC-2 producing Klebsiella pneumoniae isolate 212232 in presence of BPL
Klebsiella pneumoniae [28] = test: Antibacterial activity against KPC-2 producing Klebsiella pneumoniae isolate 212229 after 18 hrs by CLSI broth microdilution method; conditions: isolate 212229, 18 h
Klebsiella pneumoniae [29] = test: Antibacterial activity against KPC-2 producing Klebsiella pneumoniae isolate 212229 after 18 hrs in presence of BPL by CLSI broth microdilution method; conditions: isolate 212229, 18 h; procedure, shortened: as §1
Klebsiella pneumoniae [30] = test: Selectivity index, ratio of MIC for against KPC-2 producing Klebsiella pneumoniae isolate 212229 to MIC for against KPC-2 producing Klebsiella pneumoniae isolate 212229 in presence of BPL
Pseudomonas aeruginosa [31] = test: Antibacterial activity against IMP-4 producing Pseudomonas aeruginosa isolate 212886 after 18 hrs by CLSI broth microdilution method; conditions: isolate 212886, 18 h
Pseudomonas aeruginosa [32] = test: Antibacterial activity against IMP-4 producing Pseudomonas aeruginosa isolate 212886 after 18 hrs in presence of BPL by CLSI broth microdilution method; conditions: isolate 212886, 18 h; procedure, shortened: as §1
Pseudomonas aeruginosa [33] = test: Selectivity index, ratio of MIC for against IMP-4 producing Pseudomonas aeruginosa isolate 212886 to MIC for against IMP-4 producing Pseudomonas aeruginosa isolate 212886 in presence of BPL
Pseudomonas aeruginosa [34] = test: Antibacterial activity against IMP-4 producing Pseudomonas aeruginosa isolate 209471 after 18 hrs by CLSI broth microdilution method; conditions: isolate 209471, 18 h
Pseudomonas aeruginosa [35] = test: Antibacterial activity against IMP-4 producing Pseudomonas aeruginosa isolate 209471 after 18 hrs in presence of BPL by CLSI broth microdilution method; conditions: isolate 209471, 18 h; procedure, shortened: as §1
Pseudomonas aeruginosa [36] = test: Selectivity index, ratio of MIC for against IMP-4 producing Pseudomonas aeruginosa isolate 209471 to MIC for against IMP-4 producing Pseudomonas aeruginosa isolate 209471 in presence of BPL
Pseudomonas aeruginosa [37] = test: Antibacterial activity against IMP-4 producing Pseudomonas aeruginosa isolate 208247 after 18 hrs by CLSI broth microdilution method; conditions: isolate 208247, 18 h
Pseudomonas aeruginosa [38] = test: Antibacterial activity against IMP-4 producing Pseudomonas aeruginosa isolate 208247 after 18 hrs in presence of BPL by CLSI broth microdilution method; conditions: isolate 208247, 18 h; procedure, shortened: as §1
Pseudomonas aeruginosa [39] = test: Selectivity index, ratio of MIC for against IMP-4 producing Pseudomonas aeruginosa isolate 208247 to MIC for against IMP-4 producing Pseudomonas aeruginosa isolate 208247 in presence of BPL
Pseudomonas aeruginosa [40] = test: Antibacterial activity against IMP-4 producing Pseudomonas aeruginosa isolate 209321 after 18 hrs by CLSI broth microdilution method; conditions: isolate 209321, 18 h
Pseudomonas aeruginosa [41] = test: Antibacterial activity against IMP-4 producing Pseudomonas aeruginosa isolate 209321 after 18 hrs in presence of BPL by CLSI broth microdilution method; conditions: isolate 209321, 18 h; procedure, shortened: as §1
Pseudomonas aeruginosa [42] = test: Selectivity index, ratio of MIC for against IMP-4 producing Pseudomonas aeruginosa isolate 209321 to MIC for against IMP-4 producing Pseudomonas aeruginosa isolate 209321 in presence of BPL
Pseudomonas aeruginosa [43] = test: Antibacterial activity against IMP-4 producing Pseudomonas aeruginosa isolate 207272 after 18 hrs by CLSI broth microdilution method; conditions: isolate 207272, 18 h
Pseudomonas aeruginosa [44] = test: Antibacterial activity against IMP-4 producing Pseudomonas aeruginosa isolate 207272 after 18 hrs in presence of BPL by CLSI broth microdilution method; conditions: isolate 207272, 18 h; procedure, shortened: as §1
Pseudomonas aeruginosa [45] = test: Selectivity index, ratio of MIC for against IMP-4 producing Pseudomonas aeruginosa isolate 207272 to MIC for against IMP-4 producing Pseudomonas aeruginosa isolate 207272 in presence of BPL

MIC (Escherichia coli [1]): 0.5 µg/mL (≈ 0.776 µM)
MIC (Escherichia coli [3]): 0.5 µg/mL (≈ 0.776 µM)
MIC (Escherichia coli [4]): 0.125 µg/mL (≈ 0.194 µM)
MIC (Escherichia coli [5]): 0.06 µg/mL
MIC (Escherichia coli [6]): 0.25 µg/mL
MIC (Escherichia coli [8]): 0.25 µg/mL
MIC (Escherichia coli [10]): 1 µg/mL (≈ 1.55 µM)
MIC (Escherichia coli [11]): 0.25 µg/mL
MIC (Escherichia coli [13]): 1 µg/mL (≈ 1.55 µM)
MIC (Escherichia coli [14]): 0.5 µg/mL
MIC (Klebsiella pneumoniae [16]): 2 µg/mL (≈ 3.1 µM)
MIC (Klebsiella pneumoniae [17]): 1 µg/mL
MIC (Klebsiella pneumoniae [19]): 1 µg/mL (≈ 1.55 µM)
MIC (Klebsiella pneumoniae [20]): 1 µg/mL
MIC (Klebsiella pneumoniae [22]): 2 µg/mL (≈ 3.1 µM)
MIC (Klebsiella pneumoniae [23]): 0.5 µg/mL
MIC (Klebsiella pneumoniae [25]): 2 µg/mL (≈ 3.1 µM)
MIC (Klebsiella pneumoniae [26]): 0.25 µg/mL
MIC (Klebsiella pneumoniae [28]): 1 µg/mL (≈ 1.55 µM)
MIC (Klebsiella pneumoniae [29]): 0.5 µg/mL
MIC (Pseudomonas aeruginosa [31]): > 64 µg/mL
MIC (Pseudomonas aeruginosa [32]): 32 µg/mL
MIC (Pseudomonas aeruginosa [34]): 64 µg/mL (≈ 99.3 µM)
MIC (Pseudomonas aeruginosa [35]): 64 µg/mL
MIC (Pseudomonas aeruginosa [37]): 32 µg/mL (≈ 49.6 µM)
MIC (Pseudomonas aeruginosa [38]): 16 µg/mL
MIC (Pseudomonas aeruginosa [40]): 64 µg/mL (≈ 99.3 µM)
MIC (Pseudomonas aeruginosa [41]): 32 µg/mL
MIC (Pseudomonas aeruginosa [43]): 32 µg/mL (≈ 49.6 µM)
MIC (Pseudomonas aeruginosa [44]): 16 µg/mL
Compound: CC(C)C(O/N=C(\C(=O)N[C@@H]1C(=O)N(S(=O)(=O)O)[C@@H]1CSc1nnnn1C)c1csc(N)n1)c1cc(=O)c(O)cn1O (stereo not given in full)
Selectivity Index (Escherichia coli [2]): 2
Selectivity Index (Escherichia coli [7]): 2
Selectivity Index (Escherichia coli [9]): 2
Selectivity Index (Escherichia coli [12]): 4
Selectivity Index (Escherichia coli [15]): 2
Selectivity Index (Klebsiella pneumoniae [18]): 2
Selectivity Index (Klebsiella pneumoniae [21]): 1
Selectivity Index (Klebsiella pneumoniae [24]): 4
Selectivity Index (Klebsiella pneumoniae [27]): 8
Selectivity Index (Klebsiella pneumoniae [30]): 2
Selectivity Index (Pseudomonas aeruginosa [33]): >2
Selectivity Index (Pseudomonas aeruginosa [36]): 1
Selectivity Index (Pseudomonas aeruginosa [39]): 2
Selectivity Index (Pseudomonas aeruginosa [42]): 2
Selectivity Index (Pseudomonas aeruginosa [45]): 2

— ChEMBL document CHEMBL4152188, “Design, synthesis and biological evaluation of C(4) substituted monobactams as antibacterial agents against multidrug-resistant Gram-negative bacteria” (Eur J Med Chem, 2018)
